Data: PubChem BioAssay
Activity calls are given as the source filed them.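 Rule for the calls, unless noted: active = GFP response above 150% of the DMSO level; inconclusive = fewer than 70 events counted for a yeast strain; inactive = the rest.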

What was measured:
[1] = hit retest on RPL19A-GFP reporter strain – cell-based, S. cerevisiae, flow cytometry, cherry picks, mother/daughter gates, confirmation (AID 2270;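 active = GFP response below 50% of the DMSO control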); details: 3 h, at 10 µM, stronger effect = lower value, 100 = same GFP as DMSO wells
[2] = yeast TOR pathway reporter LAP4-GFP change – cell-based, cherry picks, flow cytometry, mother/daughter gates, confirmation (AID 2271;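 active = GFP response above 150% of the DMSO control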;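 note: ratio of sample to DMSO plate mean so 100% equals DMSO level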); details: S. cerevisiae LAP4-GFP strain, 3 h, at 10 µM, stronger effect = higher value, 100 means same as DMSO control
Outline: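 Material: Alexa 633-stained baker's yeast GFP-fusion strain; Compound dosing: single test-compound dose, 10 µM final; Incubation: 30 °C, 3 h compound incubation, rotating; Detection: HT flow cytometry, GFP fluorescence channel; Control set: positive rapamycin (400 ng/mL), negative DMSO.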

[3] = TOR pathway reporter MEP2-GFP, retest of hits – S. cerevisiae, flow cytometry GFP, cherry picks, confirmation (AID 2272;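 active = GFP response above 150% of the DMSO control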;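 note: ratio of well signal to plate DMSO mean so 100% equals DMSO level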); details: S. cerevisiae MEP2-GFP strain, 3 h, at 10 µM, stronger effect = higher value
[4] = yeast AGP1-GFP fluorescence change, single-dose – cell-based, flow cytometry, S. cerevisiae, cherry picks, confirmation (AID 2273);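 note: median GFP channel fluorescence over the whole cell population gate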; details: S. cerevisiae AGP1-GFP strain, 3 h, at 10 µM
[5] = TOR pathway CIT2 reporter hit retest – S. cerevisiae, GFP fusion, cherry picks, mother/daughter gates, confirmation (AID 2274); details: S. cerevisiae CIT2-GFP strain, flow cytometry, 3 h, at 10 µM, stronger effect = higher value
[6] = measured here: daughter cell gate
[7] = measured here: mother cell gate
[8] = measured here: daughter cell gate response
[9] = measured here: mother cell gate response

| Structure (SMILES) | GFP response vs DMSO [1] | GFP response vs DMSO [1, 6] [%] | GFP response vs DMSO [1, 7] [%] | GFP response relative to DMSO [2] | GFP response relative to DMSO [2, 8] [%] | GFP response relative to DMSO [2, 9] [%] | GFP response vs DMSO [3] | GFP response, % of DMSO [4] | GFP response, % of DMSO [5] | GFP response, % of DMSO [5, 6] [%] | GFP response, % of DMSO [5, 7] [%] |
| --- | --- | --- | --- | --- | --- | --- | --- | --- | --- | --- | --- |
| Cc1nnc(NC(=O)c2ccc(S(=O)(=O)N(C)Cc3ccccc3)cc2)o1 | 98.4% (inactive) | 98.1 | 98.2 | 101% (inactive) | 99.2 | 101 | 102% (inactive) | 91.2% (inactive) | 103% (inactive) | 101 | 102 |
| CCCN1C(=O)c2cccc3c(N4CCCCC4)ccc(c23)C1=O | 98.7% (inactive) | 99.8 | 98.2 | 98.9% (inactive) | 101 | 99.5 | 103% (inactive) | 104% (inactive) | 103% (inactive) | 105 | 103 |
| COc1ccc(N/N=C(\C#N)C(N)=O)cc1 | 83.7% (inactive) | 64.6 | 83.7 | 166% (active) | 136 | 185 | 141% (inactive) | 125% (inactive) | 136% (inactive) | 114 | 135 |
| COCCNC(=O)c1ccccc1-c1nc(-c2ccccc2Cl)no1 | 98% (inactive) | 97.1 | 98.9 | 101% (inactive) | 99.2 | 99.3 | 105% (inactive) | 96% (inactive) | 105% (inactive) | 105 | 103 |
| Cc1ccc(N2C(=O)c3ccccc3NC2c2ccccc2O)cc1 (configuration not stated) | 97.2% (inactive) | 98.1 | 98.4 | 97.9% (inactive) | 96 | 96.1 | 109% (inactive) | 96.6% (inactive) | 103% (inactive) | 105 | 103 |
| C/C(=N\NC(=O)c1ccc(Cl)c(Cl)c1)c1cccc(NC(=O)C(C)C)c1 | 99.9% (inactive) | 99.8 | 101 | 94.2% (inactive) | 93.6 | 94.6 | 99.5% (inactive) | 96% (inactive) | 99.3% (inactive) | 100 | 96.8 |
| O=C(c1ccccc1[N+](=O)[O-])n1cnc2ccccc21 | 100% (inactive) | 101 | 100 | 96.1% (inactive) | 98.2 | 96.2 | 94.4% (inactive) | 87.1% (inactive) | 117% (inactive) | 110 | 119 |
| CCCc1[nH]nc2c1C(c1ccc(OC)cc1OC)C(C#N)=C(N)O2 (configuration not stated) | 99.8% (inactive) | 99.9 | 99.8 | 92.8% (inactive) | 91.2 | 95.1 | 105% (inactive) | 90.4% (inactive) | 94% (inactive) | 89.9 | 91.4 |
| Cc1cc(N=Nc2ccccc2C(=O)O)c(C)c(C)c1O | 99.8% (inactive) | 99.4 | 99.3 | 108% (inactive) | 109 | 108 | 114% (inactive) | 98.4% (inactive) | 126% (inactive) | 129 | 125 |
| O=C(Nc1ccccc1C(=O)O)c1ccccc1 | 100% (inactive) | 99.8 | 101 | 100% (inactive) | 102 | 97.5 | 102% (inactive) | 98.9% (inactive) | 99.3% (inactive) | 102 | 98 |
| O=C(c1cc(-c2cccc(Cl)c2)on1)N1CCc2ccccc2C1 | 99.2% (inactive) | 100 | 99.5 | 95.7% (inactive) | 95.9 | 95.2 | 99% (inactive) | 104% (inactive) | 97.3% (inactive) | 97.4 | 96.8 |
| CCOc1ccccc1N1CCN(C(=O)c2cccc(-c3ccc(O)cc3)c2)CC1 | 97% (inactive) | 96.7 | 97.3 | 98.7% (inactive) | 95.6 | 102 | 102% (inactive) | 92.4% (inactive) | 96.5% (inactive) | 94.8 | 94.4 |
| COc1ccc(C(=O)c2no[n+]([O-])c2C(=O)c2ccc(OC)cc2)cc1 | 90.1% (inactive) | 83.3 | 86.6 | 149% (inactive) | 134 | 153 | 94.1% (inactive) | 92.9% (inactive) | 82.6% (inactive) | 77.1 | 73.6 |
| CCN=C(NCC)SC1CC(=O)N(c2cccc(OCC)c2)C1=O (configuration not stated) | 99.2% (inactive) | 97.1 | 98.4 | 101% (inactive) | 99.2 | 98.3 | 100% (inactive) | 101% (inactive) | 103% (inactive) | 103 | 102 |
| COc1cccc(NC(=O)Nc2ccc3c(c2)nnn3C)c1 | 97.8% (inactive) | 98.1 | 96.9 | 103% (inactive) | 102 | 104 | 100% (inactive) | 97.2% (inactive) | 101% (inactive) | 103 | 101 |
| O=C(COc1ccccc1)N1CCN(c2ncnc3c2cnn3-c2ccccc2)CC1 | 98.7% (inactive) | 98.4 | 98.6 | 104% (inactive) | 102 | 105 | 101% (inactive) | 97.3% (inactive) | 98.6% (inactive) | 103 | 98.2 |
| O=C(OCCOc1ccccc1)c1n[nH]c2ccccc12 | 96.4% (inactive) | 95.7 | 97.2 | 103% (inactive) | 97.9 | 101 | 97.5% (inactive) | 102% (inactive) | 102% (inactive) | 104 | 100 |
